The record followed here is PubChem BioAssay.

Test [1] in a line: inhibitors of TNFa-induced NFkB p65 translocation, primary screen, imaging, HUVEC, MLSMR starter and 10KST1 sets (AID 438;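 active = inhibition above 20% together with a positive visual image hit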;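 also: compound added about 3h40 before a 20 min TNFalpha stimulation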;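 as to inhibition: signal is the nuclear over cytoplasmic p65 intensity ratio per well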). As to conditions: HUVEC TNFa-induced p65 nuclear translocation; cell count: measured here: nuclei count (cytotoxicity indicator), at 2.08 µM; inhibition: at 2 µM, stronger effect = higher value, 0% TNFa-plus-vehicle, 100% no-TNFa wells.
The nature of test [2]: inhibitors of E-selectin induction by TNFa, primary screen, imaging, HUVEC, immunofluorescence, MLSMR starter and 10KST1 sets (AID 487).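 As to inhibition: signal is fraction of cell area covered by stained E-selectin grains.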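 As to nuclei count: 100% = median nuclei count of all wells on the same plate.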 The following applies: HUVEC TNFalpha-induced E-selectin immunofluorescence imaging, at 2 µM; inhibition: stronger effect = higher value; nuclei count: measured here: cell number, toxicity.
Test [3] in a line: DUSP6 inhibitors restoring Erk phosphorylation by chemical complementation, primary imaging in DUSP6-transfected HeLa (AID 609;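 active = compounds giving at least 50% inhibition in the cell-based MKP-3 phosphatase rescue imaging test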;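 as to inhibition: phospho-Erk level distribution per well compared with pooled transfected vehicle control wells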). As to conditions: HeLa MKP-3 transfected, phospho-Erk imaging KS statistic, at 10 µM, cells stimulated with TPA for 15 min.
Test [4] concerns the target Dual specificity protein phosphatase 6 (Homo sapiens) (UniProt Q16828). The test is described as above. As to conditions: HeLa MKP-3 transfected, phospho-Erk imaging KS statistic; at 10 µM; stronger effect = higher value; cells stimulated with TPA for 15 min.
Test [5] addresses Voltage-gated potassium channel subunit beta-2 (Rattus norvegicus) (UniProt P62483). In words: KvBeta enzyme negative modulators, primary screen, biochemical, NADPH fluorescence (AID 622;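 active = fluorescence slope higher than the sample average by over 3 SD, cut at about -0.22 in these data, passing the limit was not always enough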;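 also: slope of raw intensity against log time taken from 70 to 1610 s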). As to conditions: recombinant KvBeta, 4-cyanobenzaldehyde reduction, at 10 µM, stronger effect = higher value.
Test [6] shares this target. In words: KvBeta positive modulators, primary screen, biochemical, NADPH fluorescence (AID 623;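 active = NADPH fluorescence slope more negative than the mean of all samples by about 3 SD, 99.7% confidence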;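 also: fluorescence intensity change per second fitted from 20 to 320 s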). As to conditions: Recombinant KvBeta, NADPH fluorescence decrease slope, 10 min; at 10 µM; stronger effect = lower value.
The target of test [7] is Alpha-2C adrenergic receptor (Homo sapiens) (UniProt P18825). The test can be described thus: modulators of alpha2C/GIRK thallium flux, primary screen, cell-based, HEK293 alpha2C/GIRK1/2 (AID 624;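 active = fluorescence slope after compound addition differing from the mean of all screened samples at 99.7% confidence, in either direction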;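 also: slope of fluorescence ratio to pre-addition baseline per second over 15 to 24 s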). The following applies: thallium flux BTC fluorescence, at 10 µM, actives lie on both sides.
Chain of Alpha-2C adrenergic receptor (Homo sapiens) (P18825 whole entry, looked up): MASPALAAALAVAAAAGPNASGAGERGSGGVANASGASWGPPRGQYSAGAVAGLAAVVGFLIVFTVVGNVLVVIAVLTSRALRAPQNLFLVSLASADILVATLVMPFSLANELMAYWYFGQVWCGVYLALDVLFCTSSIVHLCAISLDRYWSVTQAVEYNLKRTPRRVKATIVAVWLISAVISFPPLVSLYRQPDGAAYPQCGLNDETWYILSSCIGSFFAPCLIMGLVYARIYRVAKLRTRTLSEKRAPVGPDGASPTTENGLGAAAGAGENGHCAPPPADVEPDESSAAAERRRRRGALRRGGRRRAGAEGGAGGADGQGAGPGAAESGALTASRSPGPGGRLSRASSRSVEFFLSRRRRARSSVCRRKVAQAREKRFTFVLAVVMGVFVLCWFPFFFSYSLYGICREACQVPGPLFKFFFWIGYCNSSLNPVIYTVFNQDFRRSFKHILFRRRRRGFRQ
Test [8] in a line: inhibitors of larval lipid processing in zebrafish, primary screen, whole organism, PED6 fluorescence, gall bladder and intestine (AID 686;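 active = a full or partial loss of lipid-probe fluorescence in the fish gall bladder, intestine or both, judged by eye; inactive = no fluorescence loss, or compound toxic to the fish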;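 also: larvae 5 to 7 days old with five fish per well; signal comes from phospholipase A2 cleavage of quenched PED6 carried via bile; overnight exposure to compound and PED6 before scoring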). The following applies: Zebrafish larvae PED6 lipid processing, fluorescence scoring; screened at 20 µM (by protocol). The procedure, abridged:
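Test system – live zebrafish larvae aged 5-7 days, whole organism · Buffer or medium – E3 fish medium · Reagent – quenched phospholipase substrate PED6, 100 nM final, ingested by larvae · Doses – 20 µM single dose · Incubation – overnight compound and PED6 incubation · Technique – visual fluorescence microscopy scoring of gall bladder, gut · Read-out basis – visual per-well fluorescence inhibition score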

Test [9] can be described thus: inhibitors of Chlamydomonas gravitaxis, primary screen, whole organism, Chlamydomonas reinhardtii, WT vs cilia-less mutant, absorbance, 96-well (AID 463189;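 active = inhibition at or above 50% relative to wild type and mutant plate controls; inactive = inhibition below 50%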;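 also: 0% = wild type cc124 cells in DMSO and 100% = ciliumless bld1 mutant cells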). As to conditions: OD600 absorbance, 2 days, at 10 µM, stronger effect = higher value.
The mark [10] stands for this setting: measured here: cell density z-score.
The mark [11] stands for this setting: measured here: nuclear c-Myc green intensity z-score.
Setting [12] is: measured here: nuclear pErk red intensity z-score, stronger effect = higher value.

Activity calls are given as the source filed them.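 The calls were made as follows, unless noted: active = visually confirmed hit in the image check and inhibition above 20%; inconclusive = visually confirmed hit but inhibition not above 20%; inactive = no visual hit in the image check.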

What is called inhibition is the drop in the measured response relative to a control, in per cent.

Chain of Voltage-gated potassium channel subunit beta-2 (Rattus norvegicus) (P62483 whole entry, looked up): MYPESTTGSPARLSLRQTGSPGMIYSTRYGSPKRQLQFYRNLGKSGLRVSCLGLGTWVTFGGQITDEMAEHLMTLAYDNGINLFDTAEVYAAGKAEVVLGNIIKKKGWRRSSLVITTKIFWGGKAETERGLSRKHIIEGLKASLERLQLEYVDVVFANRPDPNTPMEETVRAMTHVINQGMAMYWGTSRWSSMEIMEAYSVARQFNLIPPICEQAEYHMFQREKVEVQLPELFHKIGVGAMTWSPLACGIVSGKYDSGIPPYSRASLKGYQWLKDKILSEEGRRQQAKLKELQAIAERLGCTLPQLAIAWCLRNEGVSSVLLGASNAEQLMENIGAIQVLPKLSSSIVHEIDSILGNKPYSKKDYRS
Chain of Dual specificity protein phosphatase 6 (Homo sapiens) (Q16828 whole entry, looked up): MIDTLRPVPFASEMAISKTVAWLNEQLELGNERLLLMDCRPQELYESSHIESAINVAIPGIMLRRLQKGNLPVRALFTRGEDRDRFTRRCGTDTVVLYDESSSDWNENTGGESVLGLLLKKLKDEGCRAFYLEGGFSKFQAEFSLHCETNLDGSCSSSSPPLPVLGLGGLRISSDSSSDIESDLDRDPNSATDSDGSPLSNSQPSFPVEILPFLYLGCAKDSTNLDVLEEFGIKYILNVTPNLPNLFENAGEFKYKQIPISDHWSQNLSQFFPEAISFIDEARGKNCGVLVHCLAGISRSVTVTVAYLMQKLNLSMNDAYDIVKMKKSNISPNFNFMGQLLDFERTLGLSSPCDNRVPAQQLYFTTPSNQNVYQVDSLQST

Regarding `N#Cc1c(N)nc(SCc2ccccn2)c(C#N)c1-c1cccs1`, in test [1], the cell count came out at 526. Moreover, the inhibition in [1] is -6.5% (inactive); in test [2] it was -189% (inactive); in [4], 4.25% (inactive); in [9], 1.02% (inactive). In addition, the nuclei count in test [2] stood at 176%. Further, the z-score in [3] (setting [10]) is 0.739; in test [3] (setting [11]) it was 1.34; in test [3] (setting [12]), -0.969. Also, the fluorescence slope in test [5] is -0.289 (inactive). Further, the NADPH fluorescence slope in test [6] is 1.5e-05 (inactive). In test [7], the slope was 0.00485 (inactive). The call in test [8] was inactive.

With `COc1cccc(CNc2ccc(Br)cn2)c1O`, the cell count in test [1] was found to be 544. Besides, the inhibition in test [1] was -3.4% (inactive); in [2], -2.4% (inactive); in [4], 3.5% (inactive); in test [9], 6.48% (inactive). The same molecule gave a nuclei count in test [2] of 167%. The z-score in test [3] (setting [10]) was -0.809; in test [3] (setting [11]), -0.901; in [3] (setting [12]) it was -0.106. The fluorescence slope in [5] was -0.316 (inactive). In addition, the NADPH fluorescence slope in test [6] is 1.4e-05 (inactive). Also, the slope in test [7] was 0.00431 (inactive). For the same molecule, the result in [8] was inactive.

As for `CNC(=O)Nc1cccc(NC(=O)NC)n1`, the cell count in [1] is 351. Besides, the inhibition in [1] is -2.8% (inactive); in test [2], -90.3% (inactive); in test [4] it was 11.4% (inactive); in test [9] it was -3.2% (inactive). Also, in test [2], the nuclei count was 164%. Besides, the z-score in [3] (setting [10]) was 0.612; in test [3] (setting [11]), 0.757; in test [3] (setting [12]), -1.65. The fluorescence slope in test [5] was -0.456 (inactive). Moreover, the NADPH fluorescence slope in test [6] is -0.000144 (inactive). In addition, the slope in test [7] is 0.00525 (inactive). For the same molecule, the molecule was called inactive in [8].

As for `CCN(CC)CCNC(=O)c1ccccc1N`, the cell count in test [1] is 521. The inhibition in test [1] is -17.4% (inactive); in [2], -314% (inactive); in test [4], -8.95% (inactive); in test [9], -5.26% (inactive). The same molecule returned a nuclei count in [2] of 187%. The z-score in [3] (setting [10]) is 0.845; in test [3] (setting [11]), 0.248; in test [3] (setting [12]), 0.636. In addition, the fluorescence slope in [5] was -0.463 (inactive). Besides, the NADPH fluorescence slope in test [6] is -0.000132 (inactive). Further, the slope in test [7] was 0.00488 (inactive). In test [8], the molecule was classed as inactive.

As to `CCCOc1cc(CN2CCCCC2)cc(C(C)=O)c1`, the cell count in [1] was 662. For the same molecule, the inhibition was -7.2% (inactive) in test [1], -40.5% (inactive) in test [2], 15.1% (inactive) in test [4] and 3.11% (inactive) in [9]. For the same molecule, the nuclei count in test [2] came to 182%. Moreover, the values for the z-score in test [3] (setting [10]), in [3] (setting [11]) and in [3] (setting [12]) were 0.934, -0.767 and 0.549, respectively. For the same molecule, in [5], the fluorescence slope is -0.493 (inactive). Besides, in test [6], the NADPH fluorescence slope is -6.5e-05 (inactive). For the same molecule, the slope in [7] is 0.00496 (inactive). The outcome in [8] was inactive.

For `COC(=O)c1ccc(Cn2cnc3c(sc4nc(N5CCOCC5)c5c(c43)CCCC5)c2=O)o1`, the cell count in test [1] stood at 505. The inhibition in test [1] is 10.2% (inactive); in test [2] it was -144% (inactive); in [4], -7.01% (inactive); in test [9], 6.85% (inactive). In [2], this molecule gave a nuclei count of 132%. The z-score in test [3] (setting [10]) is -0.452; in [3] (setting [11]) it was 0.953; in test [3] (setting [12]) it was 0.541. For the same molecule, the fluorescence slope in [5] was -0.47 (inactive). Moreover, the NADPH fluorescence slope in test [6] is -2.7e-05 (inactive). Moreover, the slope in [7] was 0.00736 (inactive). In addition, in test [8], the outcome was “inactive; toxic”.

On to `COc1cc(C2C(C#N)=C(N)Oc3cc(C)n(CCN4CCOCC4)c(=O)c32)cc(OC)c1OC` (stereo unspecified), for which the cell count in test [1] amounted to 388. Besides, the inhibition in test [1] is 4% (inactive); in [2], -116% (inactive); in test [4], -4.7% (inactive); in [9] it was -6.44% (inactive). The molecule further gave a nuclei count in test [2] of 142%. Further, the z-score in test [3] (setting [10]) is -0.238; in test [3] (setting [11]) it was -0.479; in [3] (setting [12]) it was -0.461. In test [5], the fluorescence slope was -0.468 (inactive). Moreover, the NADPH fluorescence slope in [6] is -4.4e-05 (inactive). Besides, the slope in test [7] was 0.0078 (inactive). For the same molecule, the molecule was called inactive in [8].
